Active and inactive are the calls of the source. The calls are words filed in the database; no cut-off is given here.
Columns and labels:
[1] = tested on: Severe acute respiratory syndrome-related coronavirus; test: Binding affinity to SARS-CoV nsp14 assessed as melting temperature at 1 mM at pH 7.5 by differential scanning fluorimetry
Summary of the method: (§1)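 Purified SARS-CoV nsp14 (5 µM) in 20 mM HEPES pH 7.5, 150 mM NaCl and 1X SYPRO orange, with 1 mM compound (DMSO stock; SAM and sinefungin from water). Protein is mixed with compound before dye is added. Fluorescence is read from 20 to 95 °C at 0.2 °C/min. Tm comes from curve fitting, and ΔTm is taken against a 5% DMSO control.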

[2] = Inhibition of N7-MTase activity of N-terminal His6-tagged SARS-CoV nsp14 expressed in Escherichia coli using GpppAC4 and [3H]SAM as substrate preincubated with enzyme followed by substrate addition and measured after 30 mins by filter binding assay; parameters: species or system Severe acute respiratory syndrome-related coronavirus
Summary of the method: (§2)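 Dose-response filter binding assay with nsp14 or hRNMT (each 50 nM) pre-incubated with increasing compound concentrations (5% final DMSO). Then 0.7 µM GpppAC4, 2 µM SAM and 0.1 µM 3H-SAM are added in Tris pH 8.0/DTT/MgCl2, 30 min at 30 °C. IC50 is taken from a Hill slope fit, mean of three independent experiments.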

[3] = tested on: Severe acute respiratory syndrome-related coronavirus; test: Inhibition of 2'-O-MTase activity of SARS-CoV nsp10/16 complex at 200 uM
[4] = molecular target: RNA-N7 MTase (mRNA cap guanine-N(7) methyltransferase) (Homo sapiens, UniProt O43148); test: Inhibition of N-terminal His6-tagged human RNA-N7 MTase expressed in Escherichia coli using GpppAC4 and [3H]SAM as substrate at 50 uM preincubated with enzyme followed by substrate addition and measured after 30 mins by filter binding assay; settings: probe GpppAC4 and [3H]SAM
Summary of the method: (§3)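 Filter binding assay in 40 mM Tris-HCl pH 8.0, 1 mM DTT, 1 mM MgCl2, 2 µM SAM, 0.1 µM 3H-SAM and 0.7 µM GpppAC4 RNA. Enzyme is nsp14 (50 nM), hRNMT (50 nM) or vaccinia D1–D12 (41 U). Compound is at 50 µM with 5% final DMSO. Reactions run 30 min at 30 °C, are stopped by ice-cold water dilution, and 3H on DEAE filters is counted. Percent inhibition is relative to a 5% DMSO control, mean of three experiments.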

Dengue virus = test: Inhibition of 2'-O-methyltransferase in Dengue virus at 200 uM
Orthopoxvirus vaccinia [5] = test: Inhibition of 2'-O-methyltransferase activity of Vaccinia virus VP39 at 200 uM
Zika virus = test: Inhibition of 2'-O-methyltransferase in Zika virus at 200 uM
Orthopoxvirus vaccinia [6] = test: Inhibition of N7-MTase activity of Vaccinia virus mRNA capping enzyme D1/D12 complex using GpppAC4 and [3H]SAM as substrate at 50 uM preincubated with enzyme followed by substrate addition and measured after 30 mins by filter binding assay; summary of the method: as §3
West Nile virus = test: Inhibition of 2'-O-methyltransferase in West-Nile virus at 200 uM
[7] = tested on: Severe acute respiratory syndrome-related coronavirus; test: Inhibition of N7-MTase activity of N-terminal His6-tagged SARS-CoV nsp14 expressed in Escherichia coli using GpppAC4 and [3H]SAM as substrate at 50 uM preincubated with enzyme followed by substrate addition and measured after 30 mins by filter binding assay; summary of the method: as §3
[8] = molecular target: mRNA cap guanine-N(7) methyltransferase (Homo sapiens, UniProt O43148); test: Inhibition of N-terminal His6-tagged human RNA-N7 MTase expressed in Escherichia coli using GpppAC4 and [3H]SAM as substrate preincubated with enzyme followed by substrate addition and measured after 30 mins by filter binding assay; summary of the method: as §2
[9] = tested on: Severe acute respiratory syndrome-related coronavirus; test: Binding affinity to SARS-CoV nsp14 assessed as increase in melting temperature at 1 mM at pH 7.5 by differential scanning fluorimetry; summary of the method: as §1

Sequence of RNA-N7 MTase (mRNA cap guanine-N(7) methyltransferase) (O43148 whole entry): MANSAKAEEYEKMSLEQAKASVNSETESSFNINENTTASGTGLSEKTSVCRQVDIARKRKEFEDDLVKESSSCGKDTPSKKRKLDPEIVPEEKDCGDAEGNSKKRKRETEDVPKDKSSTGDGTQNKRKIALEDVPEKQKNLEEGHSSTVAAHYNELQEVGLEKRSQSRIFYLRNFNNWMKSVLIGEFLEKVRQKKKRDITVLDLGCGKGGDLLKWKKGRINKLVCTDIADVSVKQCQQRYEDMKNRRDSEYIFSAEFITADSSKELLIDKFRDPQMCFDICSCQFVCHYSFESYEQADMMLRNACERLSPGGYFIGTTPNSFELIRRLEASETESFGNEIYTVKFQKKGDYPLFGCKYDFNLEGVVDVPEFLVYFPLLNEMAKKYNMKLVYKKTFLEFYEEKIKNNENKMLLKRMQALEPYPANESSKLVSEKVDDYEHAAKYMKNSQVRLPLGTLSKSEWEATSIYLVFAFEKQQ
Sequence of mRNA cap guanine-N(7) methyltransferase (O43148 whole entry): as above

| SMILES | Tm [1] [°C] | IC50 [2] [µM] | inhibition [3] | inhibition at 0.5 h, 50 µM [4] [%] | inhibition (Dengue virus) | inhibition (Orthopoxvirus vaccinia [5]) | inhibition (Zika virus) | inhibition (Orthopoxvirus vaccinia [6]) | inhibition (West Nile virus) | inhibition [7] | IC50 [8] [µM] | ΔTm [9] [°C] |
| --- | --- | --- | --- | --- | --- | --- | --- | --- | --- | --- | --- | --- |
| Nc1ncnc2c1ncn2[C@@H]1OC(CN(CCO[C@@H]2[C@H](O)C(CO)O[C@H]2n2cnc3c(N)ncnc32)S(=O)(=O)c2ccc(C(F)(F)F)cc2[N+](=O)[O-])[C@@H](O)[C@H]1O (single isomer, unassigned) | > 40 | 5.7 | inactive | 23.3 | inactive | inactive | inactive | 10.1% | inactive | 94.6% | 276 | 4.6 |
| Nc1ncnc2c1ncn2[C@@H]1O[C@H](CSCC[C@H](N)C(=O)O)[C@@H](O)[C@H]1O | – | – | – | – | – | – | – | – | – | – | – | 6.5 |
| Nc1ncnc2c1ncn2[C@@H]1OC(CN(CCO[C@@H]2[C@H](O)C(CO)O[C@H]2n2cnc3c(N)ncnc32)Cc2ccc(Cl)cc2)[C@@H](O)[C@H]1O (single isomer, unassigned) | > 40 | 9.9 | inactive | 14.7 | inactive | inactive | inactive | 4.5% | inactive | 75.9% | – | 4.6 |
| COc1cc([N+](=O)[O-])ccc1S(=O)(=O)N(CCO[C@@H]1[C@H](O)C(CO)O[C@H]1n1cnc2c(N)ncnc21)CC1O[C@@H](n2cnc3c(N)ncnc32)[C@H](O)[C@@H]1O (single isomer, unassigned) | > 40 | 70.4 | inactive | 44.2 | inactive | inactive | inactive | 5.3% | inactive | 47.6% | 169 | 4.6 |
| Nc1ncnc2c1ncn2[C@@H]1O[C@H](CN(CCO[C@@H]2[C@H](O)[C@@H](CO)O[C@H]2n2cnc3c(N)ncnc32)CC[C@H](N)C(=O)O)[C@@H](O)[C@H]1O | – | 40.6 | inactive | 77.4 | inactive | inactive | inactive | 85.8% | inactive | 72% | 10.9 | – |
| Nc1ncnc2c1ncn2[C@@H]1OC(CN(CCCc2ccccc2)CCO[C@@H]2[C@H](O)C(CO)O[C@H]2n2cnc3c(N)ncnc32)[C@@H](O)[C@H]1O (single isomer, unassigned) | > 40 | 55.5 | inactive | 23.1 | inactive | inactive | inactive | 11.6% | inactive | 38.4% | > 500 | 4.6 |
| Nc1ncnc2c1ncn2[C@@H]1O[C@H](CN(CCCC(=O)O)CCO[C@@H]2[C@H](O)[C@@H](CO)O[C@H]2n2cnc3c(N)ncnc32)[C@@H](O)[C@H]1O | – | – | inactive | – | inactive | inactive | inactive | inactive | inactive | 43% | – | – |
| Nc1ncnc2c1ncn2[C@@H]1OC(CN(CCO[C@@H]2[C@H](O)C(CO)O[C@H]2n2cnc3c(N)ncnc32)S(=O)(=O)c2ccc([N+](=O)[O-])cc2)[C@@H](O)[C@H]1O (single isomer, unassigned) | > 40 | 2.6 | inactive | 66 | inactive | inactive | inactive | 49.8% | inactive | 88.6% | > 500 | 4.6 |
| NC(=O)[C@@H](N)CCN(CCO[C@@H]1[C@H](O)[C@@H](CO)O[C@H]1n1cnc2c(N)ncnc21)C[C@H]1O[C@@H](n2cnc3c(N)ncnc32)[C@H](O)[C@@H]1O | – | – | inactive | 12.2 | inactive | inactive | inactive | 53.2% | inactive | 13.1% | – | – |
| Nc1ncnc2c1ncn2[C@@H]1O[C@H](CNCCO[C@@H]2[C@H](O)[C@@H](CO)O[C@H]2n2cnc3c(N)ncnc32)[C@@H](O)[C@H]1O | – | – | inactive | 35.2 | inactive | inactive | inactive | 20.3% | inactive | 31% | – | – |
| COC(=O)[C@@H](N)CCN(CCO[C@@H]1[C@H](O)[C@@H](CO)O[C@H]1n1cnc2c(N)ncnc21)C[C@H]1O[C@@H](n2cnc3c(N)ncnc32)[C@H](O)[C@@H]1O | – | – | inactive | 33.2 | inactive | inactive | inactive | 32.1% | inactive | 30.6% | – | – |
| COC(=O)CCCN(CCO[C@@H]1[C@H](O)[C@@H](CO)O[C@H]1n1cnc2c(N)ncnc21)C[C@H]1O[C@@H](n2cnc3c(N)ncnc32)[C@H](O)[C@@H]1O | – | – | inactive | 32.8 | inactive | inactive | inactive | 69.2% | inactive | inactive | – | – |
| Nc1ncnc2c1ncn2[C@@H]1OC(CN(CCO[C@@H]2[C@H](O)C(CO)O[C@H]2n2cnc3c(N)ncnc32)Cc2ccc(Cl)c([N+](=O)[O-])c2)[C@@H](O)[C@H]1O (single isomer, unassigned) | > 40 | 2.4 | inactive | – | inactive | inactive | inactive | 4.3% | inactive | 94% | – | 4.6 |
| CCCCN(CCO[C@@H]1[C@H](O)[C@@H](CO)O[C@H]1n1cnc2c(N)ncnc21)C[C@H]1O[C@@H](n2cnc3c(N)ncnc32)[C@H](O)[C@@H]1O | – | – | inactive | 27.5 | inactive | inactive | inactive | inactive | inactive | inactive | – | – |
| Nc1ncnc2c1ncn2[C@@H]1O[C@H](C[C@@H](N)CC[C@H](N)C(=O)O)[C@@H](O)[C@H]1O [SINEFUNGIN] | – | 0.36 | – | 99.8 | – | – | – | 99.8% | – | 98.3% | < 0.05 | 4.4 |
| Nc1ncnc2c1ncn2[C@@H]1OC(CN(CCO[C@@H]2[C@H](O)C(CO)O[C@H]2n2cnc3c(N)ncnc32)S(=O)(=O)c2ccc(Cl)cc2)[C@@H](O)[C@H]1O (single isomer, unassigned) | > 40 | 1.5 | inactive | 20.2 | inactive | inactive | inactive | 19.7% | inactive | 96.2% | – | 4.6 |

From ChEMBL document CHEMBL4765355, “Synthesis of adenine dinucleosides SAM analogs as specific inhibitors of SARS-CoV nsp14 RNA cap guanine-N7-methyltransferase” (Eur J Med Chem, 2020)
